Assays:
DU-145 = assay: Cytotoxicity against human DU145 cells after 48 hrs by […]; assay type: functional, cell-based; settings: for IC50: DU-145, 48 h
Procedure, shortened: (§1)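 Cells from ATCC, grown in RPMI 1640 with 10% heat-inactivated FBS and 1% penicillin/streptomycin. Seeded at 5000 cells/well and incubated overnight, then exposed to graded compound concentrations or DMSO vehicle for 48 h. Viability was read by MTS reagent absorbance at 490 nm and normalized to vehicle. Each experiment was run in triplicate or quadruplicate; values are means ± SD.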

A2058 = assay: Cytotoxicity against human A2058 cells after 48 hrs by […]; assay type: functional, cell-based; settings: for IC50: A2058, 48 h; procedure, shortened: as §1
NHDF = assay: Cytotoxicity against human NHDF cells after 48 hrs by […]; assay type: cell-based; settings: for IC50: Homo sapiens, NHDF; for inhibition (INH): human, nhdf
Procedure, shortened: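 Normal human dermal fibroblasts were grown in DMEM with 10% FBS. Seeded at 5000 cells/well and incubated overnight, then exposed to compounds or DMSO vehicle for 48 h. Viability was read by MTS absorbance at 490 nm and normalized to vehicle. Each experiment was run in triplicate or quadruplicate.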

Row | SMILES | inhibition (DU-145) | IC50 (DU-145) [µM] | inhibition (A2058) | IC50 (A2058) [µM] | IC50 (NHDF) [µM] | inhibition (INH) (NHDF)
1 | COc1c(CC=C(C)C)c(O)c(C(CC(C)C)c2c(O)c(C(C)=O)c(O)c3c2OC(C(C)(C)O)C3)c(O)c1C(C)=O (stereo not given) [ACROFOLIONE A] | Dose-dependent effect | > 5 | Dose-dependent effect | 4.2 | > 5 | Dose-dependent effect
2 | C=C(C)C(O)Cc1c(O)c(C(C)=O)c(O)c(C(CC(C)C)c2c(O)c(CC=C(C)C)c(OC)c(C(C)=O)c2O)c1O (stereo not given) [ACROVESTENOL] | Dose-dependent effect | 2.7 | Dose-dependent effect | 2.8 | > 5 | Dose-dependent effect
3 | COc1c(CC=C(C)C)c(O)c([C@H](CC(C)C)c2c(O)c(CC=C(C)C)c(O)c(C(C)=O)c2O)c(O)c1C(C)=O [ACROVESTONE] | Dose-dependent effect | 0.93 | Dose-dependent effect | 0.38 | > 5 | Dose-dependent effect
4 | CNC(=O)c1cc(Oc2ccc(NC(=O)Nc3ccc(Cl)c(C(F)(F)F)c3)cc2)ccn1 [SORAFENIB] | – | 5.1 | – | 3.8 | – | –
